Assay results as given in BindingDB's records for doi:10.1021/jm060253o (University of Bologna, 2006).
pIC50: −log10 of the molar value.

Legend:
[1] = target: Breakpoint cluster region protein/Tyrosine-protein kinase ABL1 (Homo sapiens, UniProt P00519+P11274); assay: Antiproliferative activity against human K562 cell line expressing Bcr-Abl
Procedure, shortened: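 Cell growth inhibition measured by counting cells with an automatic cell counter in sensitive HL60, MDR HL60R and Bcr-Abl-expressing K562 cells. IC50 is the concentration inhibiting 50% of cell growth.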

[2] = Antiproliferative activity against MDR human HL60R cell line

Breakpoint cluster region protein/Tyrosine-protein kinase ABL1, sequence (P00519 whole entry): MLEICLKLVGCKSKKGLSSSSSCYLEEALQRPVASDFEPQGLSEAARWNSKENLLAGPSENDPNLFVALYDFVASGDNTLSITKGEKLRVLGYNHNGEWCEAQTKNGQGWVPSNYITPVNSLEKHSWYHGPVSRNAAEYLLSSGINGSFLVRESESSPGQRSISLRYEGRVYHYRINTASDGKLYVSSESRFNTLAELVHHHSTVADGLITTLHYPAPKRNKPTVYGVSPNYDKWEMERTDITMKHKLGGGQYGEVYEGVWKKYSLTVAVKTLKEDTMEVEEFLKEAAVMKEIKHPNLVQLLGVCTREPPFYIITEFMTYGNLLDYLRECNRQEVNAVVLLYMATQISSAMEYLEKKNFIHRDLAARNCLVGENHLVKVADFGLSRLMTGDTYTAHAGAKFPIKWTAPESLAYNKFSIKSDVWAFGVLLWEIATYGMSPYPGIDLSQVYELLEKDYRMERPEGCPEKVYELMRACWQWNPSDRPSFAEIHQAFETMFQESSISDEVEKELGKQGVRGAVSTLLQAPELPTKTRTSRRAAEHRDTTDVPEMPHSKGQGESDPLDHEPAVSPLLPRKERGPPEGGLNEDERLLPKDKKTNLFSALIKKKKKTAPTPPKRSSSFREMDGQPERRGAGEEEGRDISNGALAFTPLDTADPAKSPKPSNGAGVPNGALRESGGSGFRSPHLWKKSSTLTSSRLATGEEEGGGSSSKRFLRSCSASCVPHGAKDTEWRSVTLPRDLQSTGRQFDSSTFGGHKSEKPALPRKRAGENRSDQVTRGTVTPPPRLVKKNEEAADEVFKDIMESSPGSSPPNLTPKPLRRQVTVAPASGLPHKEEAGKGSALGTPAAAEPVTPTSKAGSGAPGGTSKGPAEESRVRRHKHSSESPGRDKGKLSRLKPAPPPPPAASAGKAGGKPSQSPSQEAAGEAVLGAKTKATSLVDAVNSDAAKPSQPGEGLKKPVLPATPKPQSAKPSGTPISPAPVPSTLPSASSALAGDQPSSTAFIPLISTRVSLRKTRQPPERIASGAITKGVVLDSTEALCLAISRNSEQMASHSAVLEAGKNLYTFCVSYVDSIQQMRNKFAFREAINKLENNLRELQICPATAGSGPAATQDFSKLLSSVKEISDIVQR
Breakpoint cluster region protein/Tyrosine-protein kinase ABL1, sequence (P11274 whole entry): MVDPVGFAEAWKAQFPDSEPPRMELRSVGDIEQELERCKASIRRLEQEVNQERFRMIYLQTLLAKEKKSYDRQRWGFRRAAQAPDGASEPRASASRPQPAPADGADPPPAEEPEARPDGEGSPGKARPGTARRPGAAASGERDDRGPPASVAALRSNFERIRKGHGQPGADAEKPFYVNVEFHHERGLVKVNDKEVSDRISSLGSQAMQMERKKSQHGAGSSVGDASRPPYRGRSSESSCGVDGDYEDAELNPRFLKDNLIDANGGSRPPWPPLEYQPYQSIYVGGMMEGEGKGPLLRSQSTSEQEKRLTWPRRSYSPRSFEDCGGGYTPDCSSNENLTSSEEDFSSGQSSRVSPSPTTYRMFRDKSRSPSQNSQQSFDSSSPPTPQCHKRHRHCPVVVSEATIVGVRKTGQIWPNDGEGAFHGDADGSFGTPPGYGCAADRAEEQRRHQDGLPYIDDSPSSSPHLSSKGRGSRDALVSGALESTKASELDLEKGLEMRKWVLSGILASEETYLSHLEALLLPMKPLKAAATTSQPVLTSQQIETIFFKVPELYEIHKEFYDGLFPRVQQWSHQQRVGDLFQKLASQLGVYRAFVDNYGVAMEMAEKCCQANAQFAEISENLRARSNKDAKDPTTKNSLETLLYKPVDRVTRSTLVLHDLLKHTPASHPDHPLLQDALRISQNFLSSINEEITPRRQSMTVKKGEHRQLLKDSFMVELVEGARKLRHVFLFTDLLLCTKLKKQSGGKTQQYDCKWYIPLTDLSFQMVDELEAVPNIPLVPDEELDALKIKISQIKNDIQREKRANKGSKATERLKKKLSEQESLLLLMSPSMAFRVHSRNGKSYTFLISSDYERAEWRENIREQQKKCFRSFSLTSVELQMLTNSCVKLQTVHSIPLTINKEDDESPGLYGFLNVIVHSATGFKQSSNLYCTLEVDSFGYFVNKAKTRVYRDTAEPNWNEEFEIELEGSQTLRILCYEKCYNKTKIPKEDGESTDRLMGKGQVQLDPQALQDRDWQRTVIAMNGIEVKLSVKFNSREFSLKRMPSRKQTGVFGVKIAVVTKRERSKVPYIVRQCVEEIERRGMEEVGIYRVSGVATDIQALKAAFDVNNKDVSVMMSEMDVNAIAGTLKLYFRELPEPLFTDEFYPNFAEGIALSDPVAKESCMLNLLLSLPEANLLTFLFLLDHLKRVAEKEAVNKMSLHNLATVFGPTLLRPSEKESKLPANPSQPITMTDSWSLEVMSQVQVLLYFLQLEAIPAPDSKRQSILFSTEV

Molecule `COc1ccc(/C=C/c2cc(OC)cc(OC)c2)cc1` has a pIC50 [1] of 5.00.
In the case of `COc1ccc(-c2ccccc2-c2cc(OC)cc(OC)c2)cc1` [4,3'',5''-trimethoxy-[1,1';2',1'']-terphenyl], the pIC50 [1] was 5.22.
For `COc1cc(/C=C/c2cc(C(C)(C)C)c(O)c(C(C)(C)C)c2)cc(OC)c1` [2,6-di-tert-butyl-4-[(E)-2-(3,5-dimethoxy-phenyl)-vinyl]-phenol], the pIC50 [1] was under 4.00.
Molecule `COc1cc(/C=C/c2ccc(O)cc2)cc(OC)c1` [4-[2-(3,5-Dimethoxy-phenyl)-vinyl]-phenol] has a pIC50 [1] of 5.00 and a pIC50 [2] of 4.38.
`COc1cc(/C=C/c2ccccc2O)cc(OC)c1` [2-[(E)-2-(3,5-dimethoxy-phenyl)-vinyl]-phenol] gave a pIC50 [1] of 4.62 and a pIC50 [2] of 4.17.
With `COc1cc(OC)cc(-c2ccccc2-c2ccc(O)cc2)c1` [3'',5''-dimethoxy-[1,1';2',1'']-terphenyl-4-ol] the pIC50 [1] was 4.85 and the pIC50 [2] was 4.55.
`COc1ccc(-c2cccc(-c3cc(OC)cc(OC)c3)c2)cc1` [4,3'',5''-trimethoxy-[1,1';3',1'']-terphenyl] showed a pIC50 [1] of 5.00 and a pIC50 [2] of 4.10.
Work on `COc1cc(OC)cc(-c2cccc(-c3ccc(O)cc3)c2)c1` [3'',5''-dimethoxy-[1,1';3',1'']-terphenyl-4-ol] yielded a pIC50 [1] of 4.85 and a pIC50 [2] of 4.70.
In the case of `Oc1cc(O)cc(-c2ccc3cc(O)ccc3c2)c1` [5-(6-hydroxy-naphtalen-2-yl)-benzene-1,3-diol], the pIC50 [1] was 4.70.
For `Oc1ccc(/C=C/c2cc(O)cc(O)c2)cc1` [5-[(E)-2-(4-hydroxyphenyl)ethenyl]benzene-1,3-diol], the pIC50 [1] was 4.55 and the pIC50 [2] was 4.22.
Work on `Oc1ccc(-c2ccccc2-c2cc(O)cc(O)c2)cc1` [[1,1';2',1'']-terphenyl-4,3'',5''-triol] yielded a pIC50 [1] of 5.10 and a pIC50 [2] of 4.92.
For `Oc1ccc(-c2ccc(-c3cc(O)cc(O)c3)cc2)cc1` [[1,1';4',1'']-terphenyl-4,3'',5''-triol], the pIC50 [1] was 4.70 and the pIC50 [2] was 4.64.
`COc1cc(/C=C/c2cc(OC)c(O)c(OC)c2)cc(OC)c1` [4-[(E)-2-(3,5-dimethoxy-phenyl)-vinyl]-2,6-dimethoxy-phenol] gave a pIC50 [1] of 4.64 and a pIC50 [2] of under 4.00.
Molecule `COc1cc(OC)cc(-c2ccc3cc(OC)ccc3c2)c1` [2-(3,5-Dimethoxy-phenyl)-6-methoxy-naphthalene] has a pIC50 [1] of under 4.00 and a pIC50 [2] of under 4.00.
`COc1cc(/C=C/c2cc(Cl)ccc2O)cc(OC)c1` [4-chloro-2-[(E)-2-(3,5-dimethoxy-phenyl)-vinyl]-phenol] showed a pIC50 [1] of 4.80.
Molecule `COc1ccc(-c2ccc(-c3cc(OC)cc(OC)c3)cc2)cc1` [4,3'',5''-trimethoxy-[1,1';4',1'']-terphenyl] has a pIC50 [1] of under 4.00 and a pIC50 [2] of under 4.00.
`COc1cc(/C=C/c2cccc(O)c2)cc(OC)c1` [3-[(E)-2-(3,5-Dimethoxy-phenyl)-vinyl]-phenol] gave a pIC50 [1] of 4.59 and a pIC50 [2] of under 4.00.
Work on `COc1cc(OC)cc(-c2ccc3cc(O)ccc3c2)c1` [6-(3,5-dimethoxy-phenyl)-naphthalen-2-ol] yielded a pIC50 [1] of 4.38 and a pIC50 [2] of 4.80.
Work on `COc1cc(OC)cc(-c2ccc(-c3ccc(O)cc3)cc2)c1` [3'',5''-dimethoxy-[1,1';4,1'']-terphenyl-4-ol] yielded a pIC50 [1] of 4.46 and a pIC50 [2] of 4.64.
`COc1cc(/C=C/c2cccc(OC)c2O)cc(OC)c1` [2-[(E)-2-(3,5-dimethoxyphenyl)vinyl]-6-methoxyphenol] gave a pIC50 [1] of 5.10.
For `Oc1ccc(-c2cccc(-c3cc(O)cc(O)c3)c2)cc1` [[1,1';3',1'']-terphenyl-4,3'',5''-triol], the pIC50 [1] was 4.70 and the pIC50 [2] was 4.24.
